{"data": "Measured values from different studies", "target": "Testis-specific serine/threonine-protein kinase 2 (TSSK2, Homo sapiens, UniProt Q96PF2)", "One construct used (Q96PF2 1-358)": "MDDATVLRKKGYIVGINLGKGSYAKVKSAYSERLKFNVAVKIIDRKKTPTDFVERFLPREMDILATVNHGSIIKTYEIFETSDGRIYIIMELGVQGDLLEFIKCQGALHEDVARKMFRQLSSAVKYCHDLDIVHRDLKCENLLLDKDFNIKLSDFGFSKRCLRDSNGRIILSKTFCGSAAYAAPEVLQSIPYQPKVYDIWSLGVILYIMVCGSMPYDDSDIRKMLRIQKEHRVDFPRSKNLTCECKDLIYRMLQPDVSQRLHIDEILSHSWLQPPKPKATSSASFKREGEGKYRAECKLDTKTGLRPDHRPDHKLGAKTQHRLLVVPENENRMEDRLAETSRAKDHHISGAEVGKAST", "note": "Compare with care: the assays were run in different laboratories."}
{"SMILES": "CCN(CC)CCNC(=O)c1c(C)[nH]c(/C=C2\\C(=O)Nc3ccc(F)cc32)c1C", "read-out": "enzyme activity", "action": "inhibitor", "tested at": "10 µM", "endpoint": "inhibition", "value": "54%"}
{"SMILES": "Cc1ccc(NC(=O)c2ccc(C)c(C(F)(F)F)c2)cc1C#Cc1nn(C2CCC(O)CC2)c2ncnc(N)c12 (stereo not shown)", "read-out": "cell-free assay", "tested at": "10 µM", "endpoint": "remaining signal", "value": "96%"}
{"SMILES": "CC(C)(O)[C@H]1CC[C@H](Nc2ccc3ncc(-c4cccc(C(F)(F)F)c4)n3n2)CC1", "read-out": "enzyme activity", "action": "inhibitor", "tested at": "1 µM", "endpoint": "remaining activity", "value": "101%"}
{"SMILES": "O=C1NC(=O)c2cc(Nc3ccc(F)cc3)c(Nc3ccc(F)cc3)cc21", "read-out": "cell-free assay", "tested at": "0.5 µM", "endpoint": "remaining signal", "value": "97.2%"}
{"SMILES": "Cc1cc(NC(=O)c2cccc3cc(-c4cccc5[nH]nc(N)c45)ccc23)ccc1F", "read-out": "enzyme activity", "action": "inhibitor", "tested at": "0.1 µM", "endpoint": "activity vs control", "value": "99%"}
{"SMILES": "Cc1ccc(Nc2nccc(N(C)c3ccc4c(C)n(C)nc4c3)n2)cc1S(N)(=O)=O", "read-out": "enzyme activity", "action": "inhibitor", "tested at": "10 µM", "endpoint": "inhibition", "value": "5%"}
{"SMILES": "Cc1cnc(NC2CCOCC2)nc1-n1cnc(C(=O)NC(CN)c2cc(F)cc(Cl)c2)c1 (stereo not shown)", "read-out": "enzyme activity", "action": "inhibitor", "technique": "radiometric", "tested at": "1 µM", "endpoint": "remaining activity", "value": "108%"}
{"SMILES": "CCCOc1ccc(OC)c(F)c1C(=O)c1ccc(C(=O)N[C@@H]2CNC[C@H]2NC(=O)c2ccc3[nH]ncc3c2)cc1", "read-out": "enzyme activity", "action": "inhibitor", "tested at": "10 µM", "endpoint": "remaining activity", "value": "87%"}
{"SMILES": "COc1cc2ncnc(Nc3ccc(Oc4ccccc4)c(C)c3C)c2cc1OC", "read-out": "enzyme activity", "action": "inhibitor", "tested at": "1 µM", "endpoint": "inhibition", "value": "3%"}
{"SMILES": "CCN(CC)c1ccc(C2=NNC(=O)CC2C)cc1[N+](=O)[O-] (stereo not shown)", "read-out": "enzyme activity", "action": "inhibitor", "tested at": "10 µM", "endpoint": "remaining activity", "value": "96%"}
{"SMILES": "CNC(=O)c1cc(Oc2ccc(NC(=O)Nc3ccc(Cl)c(C(F)(F)F)c3)cc2)ccn1", "read-out": "enzyme activity", "action": "inhibitor", "tested at": "0.3 µM", "endpoint": "inhibition", "value": "-4%"}
{"SMILES": "O=C(Nc1cnn(-c2csc(C(=O)NC3COC3)c2)c1)Nc1c(F)cccc1Cl", "read-out": "enzyme activity", "action": "inhibitor", "tested at": "5 µM", "endpoint": "remaining activity", "value": "95.1%"}
{"SMILES": "CC(C)(C)c1nc(-c2cccc(NS(=O)(=O)c3c(F)cccc3F)c2F)c(-c2ccnc(N)n2)s1", "read-out": "enzyme activity", "action": "inhibitor", "technique": "radiometric", "tested at": "1 µM", "endpoint": "remaining activity", "value": "86%"}
